Results on six compounds are retold here after ChEMBL document CHEMBL1148694, “Calcitriol derivatives with two different side-chains at C-20. Part 4: further chain modifications that alter VDR-dependent monocytic differentiation potency in human leukemia cells” (2007).

Test [1] is described as follows: Induction of differentiation in human HL60-G cells assessed as CD11b expression. Type of test: functional. The method, boiled down:
(§1)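 HL60-G33 cells in RPMI 1640 with 10% bovine calf serum at 37 °C, 5% CO2, given compounds in fresh medium (ethanol vehicle); 1,25D at 0.1, 1 and 10 nM. 1×10^6 cells washed twice in PBS, stained on ice for 45 min with MO1-FITC (CD11b) and MY4-RD1 (CD14), then washed. Flow cytometry with acquisition set on isotype controls.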

Test [2] in a line: Induction of differentiation in human HL60-G cells assessed as CD14 expression. The format is functional. The method, boiled down: as §1
The nature of test [3]: Induction of differentiation in human HL60-G cells assessed as CD11b expression relative to 1-alpha,25-dihydroxyvitamin D3. Type of test: functional. The method, boiled down: as §1
The nature of test [4]: Induction of differentiation in human HL60-G cells assessed as CD14 expression relative to 1-alpha,25-dihydroxyvitamin D3. The format is functional. The method in brief: as §1
Test [5] is described as follows: (§2) Induction of CYP24 mRNA expression in human HL60-G cells at 1 nM after 12 hrs relative to 1-alpha,25-dihydroxyvitamin D3. The format is functional. The method, boiled down:
(§3)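 HL60-G33 cells exposed to 1 nM compound for 12 h. Total RNA from 5×10^6 cells was DNase-treated, and 1 μg was reverse transcribed with MuLV RT and oligo-d(T). CYP24 transcript measured by SYBR green real-time PCR on a LightCycler with ARP0 as internal control. Values normalized to 1,25D treatment.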

In another test the test system is HL60-40AF. As to the kind of experiment: Induction of differentiation in 1-alpha,25-dihydroxyvitamin D3 resistant human HL60-40AF cells. The format is functional, cell-based. The method in brief: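 Differentiation-resistant HL60-40AF subclone adapted to grow in 1,25D, cultured in RPMI 1640 with 10% bovine calf serum. Compounds given in fresh medium with ethanol vehicle; 1,25D at 10 and 100 nM. 1×10^6 cells washed in PBS, stained on ice for 45 min with MY4-RD1 (CD14) and MO1-FITC (CD11b). Read by flow cytometry, gated on isotype controls.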

The subject of a further test is HL60-G. The test is described as §2. Type of test: functional. The method in brief:
as §3

The nature of test [6]: Cell cycle arrest in HL60-G cells assessed as accumulation at G1 phase after 48 to 72 hrs. The format is functional, cell-based. To be noted: Homo sapiens. The method, boiled down:
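HL60-G33 cells in RPMI 1640 with 10% bovine calf serum, 37 °C, 5% CO2, given compounds in fresh medium (ethanol vehicle) for 48 and 72 h over increasing concentrations. 1×10^6 cells fixed in 75% ethanol at -20 °C overnight, treated with RNase A 100 U/mL at 37 °C for 1 h, stained with propidium iodide 10 μg/mL. Flow cytometry; G1/S ratio.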

Calls of active or inactive are those of the source. The rule behind the calls is not given here.

Regarding `CC(C)(O)CCC[C@@]1([C@H]2CCC3/C(=C/C=C4C[C@@H](O)C[C@H](O)C4)CCC[C@@]32C)C[C@H]1CCC(C)(C)O` (stereo partly specified), the ED20 was determined as 98.75 nM in test [1] and 66.03 nM in test [2]. For the same compound, the results for the Activity in test [3] and in test [4] were 0.01 and 0.009, respectively.

Take `CC(C)(O)CC[C@@H]1C[C@@]1(CC#CC(O)(C(F)(F)F)C(F)(F)F)[C@H]1CCC2/C(=C/C=C3C[C@@H](O)C[C@H](O)C3)CCC[C@@]21C` (stereo partly specified): the ED20 in test [1] was found to be 1.17 nM; in test [2], 0.46 nM. Besides, the Activity amounted to 1.03 in test [3] and 1.24 in test [4]. In test [5], the Fold change was found to be 2.5. The outcome in the test with HL60-40AF was Active.

Take `C=C1/C(=C\C=C2/CCC[C@@]3(C)C2CC[C@@H]3[C@]2(CCCC(C)(C)O)C[C@H]2CCC(C)(C)O)C[C@@H](O)C[C@@H]1O` (stereo partly specified): the ED20 in test [1] came out at 19.75 nM; in test [2], 9.97 nM. The Activity in test [3] is listed as 0.06. Further, the result in the test on HL60-G was inactive.

As for `C=C1/C(=C\C=C2/CCC[C@@]3(C)C2CC[C@@H]3[C@]2(CCCC(C)(C)O)C[C@H]2CCC(C)(C)O)C[C@@H](O)C[C@H]1F` (stereo partly specified), the ED20 in test [2] is given as more than 500 nM. The Activity in test [3] is given as less than 0.002; in test [4] it was less than 0.001.

For `C=C1/C(=C\C=C2/CCC[C@@]3(C)C2CC[C@@H]3[C@H](C)CCCC(C)(C)O)C[C@@H](O)C[C@H]1O` (stereo partly specified), the ED20 stood at 1.2 nM in test [1] and 0.57 nM in test [2].

Take `C=C1/C(=C\C=C2/CCC[C@@]3(C)C2CC[C@@H]3[C@]2(CC#CC(O)(C(F)(F)F)C(F)(F)F)C[C@H]2CCC(C)(C)O)C[C@@H](O)C[C@@H]1O` (stereo partly specified): the figures for the ED20 in test [1] and in test [2] were 0.52 nM and 0.24 nM, respectively. The values for the Activity in test [3] and in test [4] were 2.31 and 2.38, respectively. For the same compound, in test [5], the Fold change worked out at 30. The result (in test [6]; in the test with HL60-40AF) was Active.
